Assay [1] has as its system HepG2. The assay is described as follows: Cytotoxicity against human HepG2 cells assessed as reduction in cell viability after 48 hrs by MTT assay. It is filed as functional, cell-based. The settings on record: HepG2, 48 h. An outline of the steps: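 HepG2 seeded at 3×10^3/well, grown 24 h, then exposed to compounds for 48 h. MTT (0.5 mg/mL) added for 4 h, formazan dissolved in DMSO, absorbance read at 570 nm. IC50 = concentration giving 50% loss of viability; mean ± SD of three determinations.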
(In general: Formazan colour is commonly taken as a measure of viable cells.)

Assay [2] has as its system HepG2. The assay is described as follows: Induction of apoptosis in human HepG2 cells assessed as necrotic cells at 5 mM after 24 hrs by Annexin V-FITC/propidium iodide staining based flow cytometry (reference value: 1.6%). The assay is classed as functional. An outline of the steps:
(§1)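 HepG2 plated at 5×10^5/well, grown 24 h, then treated 24 h; where indicated, 1 h pretreatment with 5 mM GSH or NAC. Cells stained with Annexin V-FITC/PI; 10,000 cells per sample analysed by flow cytometry into early apoptotic, late apoptotic and necrotic quadrants; triplicate.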
A general note: A flow cytometer gives signals particle by particle.

Assay [3] relates to HepG2. Kind of assay: Induction of apoptosis in human HepG2 cells assessed as late apoptotic cells at 5 mM after 24 hrs by Annexin V-FITC/propidium iodide staining based flow cytometry (reference value: 5.4%). The assay is classed as functional. The method in brief:
as §1

The test system of assay [4] is HepG2. The assay is described as follows: Induction of apoptosis in human HepG2 cells assessed as early apoptotic cells at 5 mM after 24 hrs by Annexin V-FITC/propidium iodide staining based flow cytometry (reference value: 2.8%). It is filed as functional. An outline of the steps:
as §1

For `COc1cc(/C=C/C(=O)CC(=O)/C=C/c2ccc(O)c(OC)c2)ccc1O` [CURCUMIN], the IC50 in assay [1] was determined as 52.3 µM.

On to `O=C(/C=C/c1cccc(C(F)(F)F)c1)CC(=O)/C=C/c1cccc(C(F)(F)F)c1`, for which the concentration for half-maximal inhibition (IC50) in assay [1] is over 200 µM.

`O=C(/C=C/c1ccc(O)cc1)CC(=O)/C=C/c1ccc(O)cc1` [BISDEMETHOXYCURCUMIN]: the IC50 in assay [1] was found to be 75.5 µM.

Take `CC(=O)N[C@@H](CS)C(=O)O` [ACETYLCYSTEINE]: the Activity in assay [2] was 1.9%; in assay [3], 6.6%; in assay [4] it was 2.6%.

Consider `N[C@@H](CCC(=O)N[C@@H](CS)C(=O)NCC(=O)O)C(=O)O` [GLUTATHIONE], for which the Activity amounted to 2.1% in assay [2], 5.5% in assay [3] and 2.5% in assay [4].

As to `O=C(/C=C/c1ccccc1C(F)(F)F)CC(=O)/C=C/c1ccccc1C(F)(F)F`, the IC50 in assay [1] was over 200 µM.

By IC50 is commonly meant the concentration at which inhibition is half-maximal.

The record behind these values is ChEMBL document CHEMBL3779898, “3,3'-OH curcumin causes apoptosis in HepG2 cells through ROS-mediated pathway” (Eur J Med Chem, 2016).
